# SENP8 block-1 – blocks human SENP8 cleavage of Nedd8 substrate; recombinant SENP8, Nedd8 substrate fluorescence; inhibition, % at 20 µM; actives 0.64% (n = 360,000); in the data active = inhibition mostly above about 40%, no sharp cut-off; inactive = mostly below about 27%
# SENP6 block – blocks the human protease SENP6; Q9GZR1; actives 1.8% (n = 330,000); Recombinant SENP6 catalytic domain, aminoluciferin luminescence; inhibition, % at 10 µM; AID 2599;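 active = inhibition above about 50% at the single tested dose, limit read from the data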
# SENP8 block-2 – SENP8 protease inhibition. inhibition, % at 10 µM. purified SENP8, Z-RLRGG-aminoluciferin cleavage, luminescence. actives 1.2% (n = 330,000). Q96LD8; in the data active = inhibition above about 50%
# UBC13 inh – blocks human UBC13 polyubiquitin chain formation; P61088; TR-FRET; inhibition, % at 20 µM; actives 0.47% (n = 330,000); in the data active = inhibition above about 45%, passing the limit was not always enough
# Target sequence (P61088 whole entry, looked up): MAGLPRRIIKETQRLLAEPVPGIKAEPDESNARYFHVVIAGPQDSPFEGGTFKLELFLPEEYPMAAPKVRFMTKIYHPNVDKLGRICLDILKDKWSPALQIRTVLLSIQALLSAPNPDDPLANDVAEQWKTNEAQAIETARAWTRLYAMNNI
# SENP7 inh – SENP7 protease inhibition; actives 1.5% (n = 330,000); inhibition, % at 5 µM; Q9BQF6; recombinant SENP7, Z-RLRGG-aminoluciferin luminescence, 40 min;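 active = inhibition above about 50% at the single test dose, limit read from the data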
# Target sequence (Q9BQF6 706-1050 limits assumed): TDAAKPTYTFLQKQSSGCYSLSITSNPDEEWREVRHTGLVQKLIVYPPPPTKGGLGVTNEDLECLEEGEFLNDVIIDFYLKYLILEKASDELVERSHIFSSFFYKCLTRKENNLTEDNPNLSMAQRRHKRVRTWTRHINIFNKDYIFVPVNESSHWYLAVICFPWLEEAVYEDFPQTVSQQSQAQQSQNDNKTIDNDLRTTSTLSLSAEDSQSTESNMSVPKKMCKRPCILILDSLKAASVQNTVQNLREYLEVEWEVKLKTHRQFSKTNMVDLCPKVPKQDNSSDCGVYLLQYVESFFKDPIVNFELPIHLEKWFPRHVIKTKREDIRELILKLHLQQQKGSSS
# Apaf-1 inh – blocks human Apaf-1 apoptosome activity; actives 0.71% (n = 330,000); reconstituted apoptosome caspase-3 activity, DEVD-Rh110 fluorescence; inhibition, % at 20 µM; O14727; active = inhibition of at least 40% at 20 µM
#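 System: Apoptosome proteins | Medium: Hepes pH 7.5 with detergent and BSA | Also added: Cytochrome c trigger plus (Z-DEVD)2-Rh110 caspase-3 substrate | Incubation: 30 min compound preincubation, 50 min activation, room temperature | Detection: Rhodamine 110 fluorescence at Ex 480/Em 540 nm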
# SENP8 conf – confirmation of human SENP8 protease inhibitors | shares compounds with SENP7 inh | Recombinant SENP8, Z-RLRGG-aminoluciferin luminescence, 60 min | inhibition, % at 12.5 µM | actives 40% (n = 6,200) | AID 488912;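 active = mean inhibition across replicates above about 50%, limit read from the data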
# SENP6 conf – confirmation of human SENP6 protease inhibitors | shares compounds with SENP7 inh | recombinant SENP6, Z-RLRGG-aminoluciferin luminescence | inhibition, % at 12.5 µM | actives 58% (n = 6,200)
# SENP7 conf – human SENP7 inhibition, confirmed; shares compounds with SENP7 inh; recombinant SENP7, Z-RLRGG-aminoluciferin luminescence, 40 min; inhibition, % at 12.5 µM; actives 69% (n = 6,200)
# Casp3 SENP sel – selectivity test for SENP inhibitors: human caspase-3 inhibition. purified caspase-3, Z-DEVD-aminoluciferin luminescence, 60 min. actives 60% (n = 6,200). AID 488918. inhibition, % at 12.5 µM. shares compounds with SENP7 inh;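 active = mean inhibition above about 50%, limit read from the data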
# Luc interf – counter-screen for SENP inhibitors: luminescence interference; actives 39% (n = 6,200); shares compounds with SENP7 inh; inhibition, % at 12.5 µM; Pre-incubated SENP8/Z-RLRGG-aminoluciferin, luciferase luminescence interference;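 active = mean inhibition above about 50% when retested at one dose, limit read from the data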
# Apaf-1 inh conf – confirmation of Apaf-1 inhibitors. shares compounds with Apaf-1 inh. reconstituted apoptosome, caspase-3 DEVD-Rh110 fluorescence. inhibition, % at 20 µM. actives 25% (n = 1,800);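 active = mean inhibition of at least 40% at 20 µM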
# Rh110 quench – Rh110 signal interference in Apaf-1 inhibitor counter-screen | Rh110 fluorescence interference, quenched caspase reaction | shares compounds with Apaf-1 inh | activation (fluorescence interference), % at 20 µM | 1,800 tested, under 10 active;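 active = signal rise of 40% or more at 20 µM, treated as a fluorescence artifact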
# Apaf1 inh interf – counter-screen for Apaf-1 inhibitors: fluorescence interference, dose response; shares compounds with Apaf-1 inh; AID 588538; fluorescence interference counterscreen, Apaf-1 assay format; 460 tested, under 10 active; IC50, µM; call rule not given here
# Numbers stand for hits; i = inactive; nt = no result shown. Hits are enriched below; roughly 3% of the tested compounds scored in any of these assays.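 Rule for the calls, unless noted: active = mean inhibition above about 50% in the one-dose retest (limit read from the data); inactive = the rest.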
SMILES,SENP8 block-1,SENP6 block,SENP8 block-2,UBC13 inh,SENP7 inh,Apaf-1 inh,SENP8 conf,SENP6 conf,SENP7 conf,Casp3 SENP sel,Luc interf,Apaf-1 inh conf,Rh110 quench,others
COc1cc(OC)c(NC2=CC(=O)C(=O)c3ccccc32)cc1Cl,i,79.5,70.0,i,53.2,91.6,i,87.1,72.9,i,i,92.1,i,Apaf1 inh interf=i
Fc1ccc(-n2nnc(-c3ccccc3)n2)cc1,i,i,i,i,i,i,nt,nt,nt,nt,nt,nt,nt,
O=C(c1ccco1)N1CCN(C2CN(Cc3cn(Cc4ccccc4C(F)(F)F)nn3)S(=O)(=O)C2)CC1 (centres undefined),i,nt,nt,nt,nt,nt,nt,nt,nt,nt,nt,nt,nt,
COc1ccc(C(=O)/C(C#N)=N/Nc2ccccc2[N+](=O)[O-])cc1,i,i,i,i,i,i,nt,nt,nt,nt,nt,nt,nt,
CC1CCN(C(=O)C2CCN(c3ncnc4c3nc3n4CCCCC3)CC2)CC1,i,i,i,i,i,i,nt,nt,nt,nt,nt,nt,nt,
CCOc1ccc(-c2cn(-c3ccccc3OC)c(=S)[nH]2)cc1,i,i,i,i,i,i,nt,nt,nt,nt,nt,nt,nt,
COc1ccc(S(=O)(=O)Nc2cc(SCC(=O)O)c(O)c3ccccc23)cc1,i,75.6,50.8,i,i,85.5,i,59.4,i,i,i,41.0,i,Apaf1 inh interf=i
COc1ccccc1-c1c(C#N)c(N)nc2c1CCc1ccccc1-2,i,96.3,77.6,i,78.0,96.3,i,i,i,i,i,i,i,
O=C(Nc1ccccc1)C1=C(Nc2ccccc2)CSC1,i,nt,nt,nt,nt,nt,nt,nt,nt,nt,nt,nt,nt,
CC(=O)c1ccc(NC2=C(N3CCOCC3)C(=O)c3ccccc3C2=O)cc1,59.2,53.2,i,i,i,80.1,i,56.0,i,i,i,45.5,i,Apaf1 inh interf=i
Oc1ccc(NCc2ccccc2OCc2ccccc2F)cc1,76.5,60.1,i,i,i,92.1,i,i,i,i,i,i,i,
CCOC(=O)C1(C)CCN1C(=O)c1c(F)cccc1F (centres undefined),i,nt,nt,nt,nt,nt,nt,nt,nt,nt,nt,nt,nt,
Cc1cccc(-n2ncc3c(N4CCCC4)ncnc32)c1,i,i,i,i,i,i,nt,nt,nt,nt,nt,nt,nt,
CN(CCO)c1nc(N)c2c(N)nc3c(c2c1C#N)CC(=O)N3C1CCCC1,nt,91.3,95.9,i,96.2,98.3,i,i,i,i,i,i,i,
Cc1cc(C(=O)COc2cccc3cccnc23)c(C)n1C,i,79.0,i,i,i,53.4,i,i,i,i,i,i,i,
NC(=O)CC1Nc2cccc3cccc(c23)NC1=O (centres undefined),i,91,77,i,i,98,i,i,i,i,i,i,i,
O=C(CC1Nc2cccc3cccc(c23)NC1=O)Nc1ccccc1 (centres undefined),i,87,i,i,53,96,i,i,i,i,i,i,i,
COc1ccc(NC(=S)Nc2cccc3cnccc23)cc1,i,88.3,i,i,66.6,95.4,i,i,i,i,i,i,i,
O=C1c2ccccc2-c2nnc(-c3ccc(F)cc3)cc21,41.9,83.0,90.4,i,98.7,78.2,86.3,84.5,82.1,i,i,i,i,
O=C(NC1=C(Nc2ccc(F)cc2)C(=O)c2ccccc2C1=O)c1ccc(Cl)cc1,93.0,63.5,i,i,i,70.5,i,60.0,i,i,i,68.4,i,Apaf1 inh interf=i

# Screening results deposited in PubChem by Sanford-Burnham Center for Chemical Genomics.
